One test deals with Aeromonas salmonicida. Briefly: Antimicrobial activity against Aeromonas salmonicida subsp. salmonicida CIP 103209T after 24 hrs by broth micro dilution assay. It counts as functional. The method in brief:
(§1)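 Compounds were in DMSO (at most 5% of total volume) and were incubated with the strain in PB medium in 96-well plates at 37 °C for 24 h with stirring. Growth was read as optical density at 630 nm. Runs were in triplicate and averaged. Wells without growth were plated on rich solid medium to tell bacteriostatic from bactericidal action.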

Another test concerns Micrococcus luteus. As to the kind of experiment: Antimicrobial activity against Micrococcus luteus CIP A270 after 24 hrs by broth micro dilution assay. The conditions noted are these: CIP A270, 24 h. It counts as functional. The method in brief:
as §1

The subject of test [1] is Paracentrotus lividus. As to the kind of experiment: Antiproliferative activity against Paracentrotus lividus eggs assessed as inhibition of first cell division measured 75 mins post fertilization by inverted microscopy. The settings on record: 1.25 h.
Test [2] deals with SH-SY5Y. Briefly: Cytotoxicity against human SH-SY5Y cells assessed as decrease in cell viability at 0.001 to 100 uM after 24 hrs by MTT assay. It counts as functional, cell-based. The method in brief:
(§2)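 SH-SY5Y cells were grown in DMEM/F-12 with 10% FBS at 37 °C in 5% CO2. Cells were seeded at 5 × 10^4 per well one day ahead, then treated at 0.001–100 μM for 24 h. MTT at 500 μg/mL was added for 1 h at 37 °C, cells were lysed with 5% SDS, and absorbance was read at 595 nm. The saponin death control was subtracted, and IC50 came from a log(inhibitor)–response fit.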
In general terms: Tetrazolium assays rely on reduction of a dye to a coloured formazan, in cell work by metabolically active cells.

The subject of the next test is Shewanella baltica. Briefly: Antimicrobial activity against Shewanella baltica CIP 105850T after 24 hrs by broth micro dilution assay. It counts as functional. The method in brief: as §1
The subject of another test is Escherichia coli. As to the kind of experiment: Antimicrobial activity against Escherichia coli CIP 54.8 after 24 hrs by broth micro dilution assay. The settings on record: CIP 54.8, 24 h. It counts as functional. The method, boiled down:
as §1

The test system of the next test is Vibrio anguillarum. As to the kind of experiment: Antimicrobial activity against Vibrio anguillarum CIP 63.36T after 24 hrs by broth micro dilution assay. It counts as functional. The method in brief: as §1
Test [3] concerns SH-SY5Y. Briefly: Induction of apoptosis in human SH-SY5Y cells at 1 uM after 6 hrs by Annexin V-FITC/PI staining based flow cytometry. It counts as functional, cell-based. The method, boiled down:
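SH-SY5Y cells in DMEM/F-12 with 10% FBS at 37 °C, 5% CO2, seeded at 1 × 10^6 cells per well and exposed 6 h. They were then washed in PBS, stained 15 min with annexin V–FITC plus propidium iodide in binding buffer, and 10 000 events were read by imaging flow cytometry. Cells were classed as viable, apoptotic, late apoptotic or necrotic. Three independent experiments; mean ± SEM; Student's t test vs untreated cells.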
On the technique in general: In flow cytometry, cells or beads pass a laser one at a time.

The test system of test [4] is SH-SY5Y. Briefly: Induction of apoptosis in human SH-SY5Y cells at 6 uM after 6 hrs by Annexin V-FITC/PI staining based flow cytometry. It counts as functional. The method in brief: (§3)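 SH-SY5Y cells were seeded at 1 × 10^6 per well and treated 6 h at 6 μM. Cells were washed in PBS and stained with annexin V–FITC and propidium iodide for 15 min. 10 000 events were analysed by imaging flow cytometry and classed as viable, apoptotic, late apoptotic or necrotic. Staurosporine (1 μM) was the death control. Data are mean ± SEM of three experiments, with Student's t test.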

Test [5] concerns SH-SY5Y. As to the kind of experiment: Induction of cell death in human SH-SY5Y cells at 15 uM pretreated with caspase inhibitor ZVAD-FMK for 24 hrs followed by compound addition measured after 6 hrs by MTT assay. It counts as functional, cell-based. The method in brief:
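SH-SY5Y cells were seeded as for MTT and preincubated with 40 μM Z-VAD-FMK for 24 h. Compound was then added (5, 10, 15 μM) for 6 h, and viability was read by MTT as % of untreated cells. Staurosporine (0.5 μM) was the apoptosis control. Data are mean ± SEM of three independent experiments in triplicate, with Student's t test.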

Test [6] relates to SH-SY5Y. Briefly: Cytotoxicity against human SH-SY5Y cells assessed as decrease in cell viability after 24 hrs by MTT assay. It counts as functional, cell-based. The method in brief: as §2
Test [7] concerns SH-SY5Y. Briefly: Induction of apoptosis in human SH-SY5Y cells assessed as necrotic cells at 6 uM after 6 hrs by Annexin V-FITC/PI staining based flow cytometry. It counts as functional. The method in brief: as §3
The subject of test [8] is Paracentrotus lividus. Briefly: Induction of morphological changes in Paracentrotus lividus eggs assessed as granulations of plasmic membrane at 5 uM measured 80 to 120 mins post fertilization by reversed optical microscopy. It counts as functional, organism-based. The method, boiled down: (§4)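 P. lividus fertilized eggs were kept with 5 μM compound, with controls in seawater containing 1% MeOH. Morphology was scored under a reversed optical microscope (20×) at 80 min, 120 min and 18 h post-fertilization. The percentage of each typical phenotype was recorded.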

The test system of test [9] is Paracentrotus lividus. As to the kind of experiment: Cell cycle arrest in Paracentrotus lividus eggs assessed as dispersion of condensed DNA in nucleus at 5 uM measured 60 mins post fertilization by DAPI staining staining based assay. It counts as functional, organism-based. The method in brief:
(§5)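 Fertilized P. lividus eggs were treated with 5 μM compound and stained with DAPI to show nuclear DNA at 30 and 60 min post-fertilization. Chromatin state was compared with untreated control eggs.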

For test [10], the system named is Paracentrotus lividus. Briefly: Induction of DNA fragmentation in Paracentrotus lividus eggs at 5 uM measured 60 mins post fertilization by TUNEL based fluorescence assay. It counts as functional, organism-based. The method in brief: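 P. lividus eggs were treated with 5 μM compound. Before first division (60 min post-fertilization), fluorescent TUNEL labelling of 3′-OH DNA ends was done. DNase-treated eggs served as positive control and untreated eggs as negative control.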

In test [11] the test system is Paracentrotus lividus. As to the kind of experiment: Antiproliferative activity against Paracentrotus lividus eggs assessed as inhibition of first cell division at 4 uM measured 75 mins post fertilization by inverted microscopy relative to control. It counts as functional. The conditions noted are these: 1.25 h. The method, boiled down: (§6)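 Paracentrotus lividus gametes were collected after acetylcholine injection into the coelomic cavity. Fertilized eggs were incubated with compound at 0–30 μM in 96-well microplates. Dividing eggs were scored under an inverted microscope at 75 min post-fertilization, when control eggs had completed first cleavage. The percentage of dividing eggs was recorded.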

Test [12] deals with Paracentrotus lividus. As to the kind of experiment: Inhibition of cell division in Paracentrotus lividus eggs assessed as reduction in reaching mesenchymal blastula stage at 5 uM measured 18 hrs post fertilization by reversed optical microscopy. It counts as functional, organism-based. The method, boiled down:
as §4

The subject of test [13] is Paracentrotus lividus. Briefly: Antiproliferative activity against Paracentrotus lividus eggs assessed as inhibition of cell division at 5 uM measured 80 mins post fertilization by reversed optical microscopy. It counts as functional, organism-based. The method in brief: as §4
The test system of test [14] is Paracentrotus lividus. Briefly: Induction of apoptosis in Paracentrotus lividus eggs assessed as DNA localization at nuclear periphery at 5 uM measured 30 mins post fertilization by DAPI staining staining based assay. It counts as functional, organism-based. The method in brief:
as §5

Test [15] relates to Paracentrotus lividus. As to the kind of experiment: Induction of morphological changes in Paracentrotus lividus eggs assessed as membrane blebbing at 5 uM measured 80 to 120 mins post fertilization by reversed optical microscopy. It counts as functional, organism-based. The method in brief:
as §4

Test [16] concerns Paracentrotus lividus. Briefly: Antiproliferative activity against Paracentrotus lividus eggs assessed as cells divided with formation of extracellular cytoplasmic granules at 5 uM measured 80 mins post fertilization by reversed optical microscopy. It counts as functional. The method in brief: as §4
Test [17] concerns Paracentrotus lividus. As to the kind of experiment: Antiproliferative activity against Paracentrotus lividus eggs assessed as inhibition of first cell division at 2 uM measured 75 mins post fertilization by inverted microscopy relative to control. It counts as functional. The conditions noted are these: 1.25 h. The method, boiled down:
as §6

Test [18] concerns Paracentrotus lividus. As to the kind of experiment: Induction of apoptosis in Paracentrotus lividus eggs assessed as DNA condensation at 5 uM measured 30 mins post fertilization by DAPI staining staining based assay. It counts as functional, organism-based. The method, boiled down:
as §5

Converted amounts (≈) assume the structure as drawn. The source made the active and inactive calls.

On to `C#CCCC[C@H]1OC(=O)[C@H]([C@@H](C)CC)N(C)C(=O)[C@@H]2CCCN2C(=O)[C@H](Cc2ccccc2)OC(=O)[C@H](C(C)C)N(C)C(=O)[C@H](C(C)C)NC(=O)[C@H]1C`, for which the MIC against Aeromonas salmonicida is 27 µM (≈ 19.9 µg/mL); with Micrococcus luteus, 47 µM (≈ 34.6 µg/mL); with Shewanella baltica, above 50 µM; with Escherichia coli it was 35 µM (≈ 25.8 µg/mL); in the test with Vibrio anguillarum it was 33 µM (≈ 24.3 µg/mL). In the test on Paracentrotus lividus [1], the IC50 worked out at 11 µM. Further, the result with SH-SY5Y [2] was inactive.
Take `CN[C@@H]1C[C@H]2O[C@@](C)([C@@H]1OC)n1c3ccccc3c3c4c(c5c6ccccc6n2c5c31)C(=O)NC4`: in the test with SH-SY5Y [3], the outcome was Active.
As for `CCCCC[C@H]1OC(=O)[C@H]([C@@H](C)CC)N(C)C(=O)[C@@H]2CCCN2C(=O)[C@H](Cc2ccccc2)OC(=O)[C@H](C(C)C)N(C)C(=O)[C@H](C(C)C)NC(=O)[C@H]1C`, the MIC against Aeromonas salmonicida is 6.7 to 7 µM (≈ 4.96 to 5.19 µg/mL); against Micrococcus luteus it was 17 µM (≈ 12.6 µg/mL); against Shewanella baltica, 16 µM (≈ 11.9 µg/mL); against Escherichia coli, 14 µM (≈ 10.4 µg/mL); in the test on Vibrio anguillarum, 7 to 7.4 µM (≈ 5.19 to 5.48 µg/mL). The results for the Activity in the test on SH-SY5Y [4] and with SH-SY5Y [7] were 7.9% and 36%, respectively. Moreover, the IC50 with Paracentrotus lividus [1] was 7 µM; in the test with SH-SY5Y [6], 6 µM. The result with SH-SY5Y [5] was Active.
As for `C=CCCC[C@H]1OC(=O)[C@H]([C@@H](C)CC)N(C)C(=O)[C@@H]2CCCN2C(=O)[C@H](Cc2ccccc2)OC(=O)[C@H](C(C)C)N(C)C(=O)[C@H](C(C)C)NC(=O)[C@H]1C`, the MIC was determined as 9.4 µM (≈ 6.95 µg/mL) in the test with Aeromonas salmonicida; 29 µM (≈ 21.4 µg/mL) in the test with Micrococcus luteus; 22 µM (≈ 16.3 µg/mL) against Shewanella baltica; 12 µM (≈ 8.87 µg/mL) in the test with Escherichia coli; 8.5 µM (≈ 6.28 µg/mL) against Vibrio anguillarum. For the same molecule, the result with Paracentrotus lividus [8], with Paracentrotus lividus [9], with Paracentrotus lividus [10], with Paracentrotus lividus [14], in the test with Paracentrotus lividus [15] and with Paracentrotus lividus [18] was Active. The inhibition at 4 µM in the test on Paracentrotus lividus [11] came to 60%. Also, the IC50 turned out to be 3.9 µM in the test with Paracentrotus lividus [1] and 14 µM in the test with SH-SY5Y [6]. For the same molecule, the inhibition result with Paracentrotus lividus [12] and with Paracentrotus lividus [13] was “Active” throughout. Besides, the Activity in the test on Paracentrotus lividus [16] stood at 8%. Besides, the inhibition at 2 µM with Paracentrotus lividus [17] was determined as 10%.

In general, MIC refers to the smallest concentration in the dilution series that meets the test's criterion for growth inhibition. By IC50 is commonly meant the concentration at which inhibition is half-maximal. By inhibition is commonly meant the relative decrease from the control value, in per cent.

Values taken from ChEMBL document CHEMBL4145585, “Structures and Activities of Tiahuramides A-C, Cyclic Depsipeptides from a Tahitian Collection of the Marine Cyanobacterium Lyngbya majuscula” (J Nat Prod, 2018).
